Results taken from ChEMBL document CHEMBL3244387, “Isolation, characterization, and properties of a labile hydrolysis product of the antitumor nucleoside, 5-azacytidine” (J Med Chem, 1978).

Key:
Mus musculus [1] = assay: Toxicity in mouse L1210 cells allografted CDF1 mouse assessed as change in body weight between day 1 and day 5 at 40 mg/kg, ip dosed on days 1 and 5; format: organism-based; parameters: dose 40 mg/kg, route intraperitoneal; conditions: in vivo
Summary of the method: (§1)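 Female CDF1 mice, 11-12 weeks old, were given 0.1 mL L1210 suspension ip (1.43×10^6 cells/mL) on day 0. Drug was purified by preparative HPLC, dissolved in sterile 0.85% saline and given ip within 15 min, on days 1, 5 and 9. Ten mice per dose, with ten untreated controls. Weights on days 1, 5 and 9. Value is the mean body-weight change of treated minus control, in grams.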

Mus musculus [2] = assay: Toxicity in mouse L1210 cells allografted CDF1 mouse assessed as change in body weight between day 1 and day 9 at 60 mg/kg, ip dosed on days 1, 5 and 9; format: organism-based; parameters: dose 60 mg/kg, route intraperitoneal; conditions: in vivo; summary of the method: as §1
Mus musculus [3] = assay: Toxicity in mouse L1210 cells allografted CDF1 mouse assessed as change in body weight between day 1 and day 9 at 10 mg/kg, ip dosed on days 1, 5 and 9; format: organism-based; parameters: dose 10 mg/kg, route intraperitoneal; conditions: in vivo; summary of the method: as §1
L1210 [4] = assay: Antitumor activity against mouse L1210 cells allografted in CDF1 mouse assessed as increase in life span at 20 mg/kg, ip relative to control; format: functional; conditions: route intraperitoneal
Summary of the method: (§2)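 Female CDF1 mice, 11-12 weeks old, inoculated ip on day 0 with 0.1 mL L1210 suspension (1.43×10^6 cells/mL). Drug purified by preparative HPLC, dissolved in sterile 0.85% saline, injected ip within 15 min on days 1, 5 and 9. Ten mice per dose; ten untreated controls. Read-out: % increase in mean life span over controls; ≥25% counted as active; test run in duplicate.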

Mus musculus [5] = assay: Toxicity in mouse L1210 cells allografted CDF1 mouse assessed as change in body weight between day 1 and day 9 at 20 mg/kg, ip dosed on days 1, 5 and 9; format: organism-based; parameters: dose 20 mg/kg, route intraperitoneal; conditions: in vivo; summary of the method: as §1
[6] = Half life in water at 2.6 mg/ml at 25 degC by UV-HPLC analysis; format: physicochemical
L1210 [7] = assay: Antitumor activity against mouse L1210 cells allografted in CDF1 mouse assessed as increase in life span at 60 mg/kg, ip relative to control; format: functional; conditions: route intraperitoneal; summary of the method: as §2
L1210 [8] = assay: Antitumor activity against mouse L1210 cells allografted in CDF1 mouse assessed as increase in life span at 5 mg/kg, ip relative to control; format: functional; conditions: route intraperitoneal; summary of the method: as §2
Mus musculus [9] = assay: Toxicity in mouse L1210 cells allografted CDF1 mouse assessed as change in body weight between day 1 and day 9 at 40 mg/kg, ip dosed on days 1, 5 and 9; format: organism-based; parameters: dose 40 mg/kg, route intraperitoneal; conditions: in vivo; summary of the method: as §1
[10] = Stability of the compound in water assessed as compound remaining at 2.6 mg/ml at 25 degC after 24 hrs by UV-HPLC analysis; format: physicochemical; conditions: read-out: Stability
Mus musculus [11] = assay: Toxicity in mouse L1210 cells allografted CDF1 mouse assessed as change in body weight between day 1 and day 5 at 10 mg/kg, ip dosed on days 1 and 5; format: organism-based; parameters: dose 10 mg/kg, route intraperitoneal; conditions: in vivo; summary of the method: as §1
Mus musculus [12] = assay: Toxicity in mouse L1210 cells allografted CDF1 mouse assessed as change in body weight between day 1 and day 5 at 5 mg/kg, ip dosed on days 1 and 5; format: organism-based; parameters: dose 5 mg/kg, route intraperitoneal; conditions: in vivo; summary of the method: as §1
L1210 [13] = assay: Antitumor activity against mouse L1210 cells allografted in CDF1 mouse assessed as increase in life span at 40 mg/kg, ip relative to control; format: functional; conditions: route intraperitoneal; summary of the method: as §2
[14] = Stability of the compound in water assessed as compound remaining at 2.6 mg/ml at 37 degC after 7 hrs by UV-HPLC analysis; format: physicochemical; conditions: read-out: Stability
Mus musculus [15] = assay: Toxicity in mouse L1210 cells allografted CDF1 mouse assessed as mortality at 5 to 60 mg/kg, ip; format: organism-based; parameters: dose 5-60 mg/kg, route intraperitoneal; conditions: in vivo
Summary of the method: (§3)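 L1210 ip implant (1.43×10^6 cells/mL, 0.1 mL) in female CDF1 mice, 11-12 weeks old. Freshly dissolved HPLC-purified drug in 0.85% saline given ip on days 1, 5 and 9; ten mice per dose. Toxicity scored as early death from acute toxicity, with body weights on days 1, 5 and 9 compared against untreated controls.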

Mus musculus [16] = assay: Toxicity in mouse L1210 cells allografted CDF1 mouse assessed as change in body weight between day 1 and day 5 at 60 mg/kg, ip dosed on days 1 and 5; format: organism-based; parameters: dose 60 mg/kg, route intraperitoneal; conditions: in vivo; summary of the method: as §1
Mus musculus [17] = assay: Toxicity in mouse L1210 cells allografted CDF1 mouse assessed as change in body weight between day 1 and day 5 at 20 mg/kg, ip dosed on days 1 and 5; format: organism-based; parameters: dose 20 mg/kg, route intraperitoneal; conditions: in vivo; summary of the method: as §1
L1210 [18] = assay: Antitumor activity against mouse L1210 cells allografted in CDF1 mouse assessed as increase in life span at 10 mg/kg, ip relative to control; format: functional; conditions: route intraperitoneal; summary of the method: as §2
[19] = Stability of the compound in water assessed as compound remaining at 2.6 mg/ml at 37 degC after 4 hrs by UV-HPLC analysis; format: physicochemical; conditions: read-out: Stability
Mus musculus [20] = assay: Toxicity in mouse L1210 cells allografted CDF1 mouse assessed as change in body weight between day 1 and day 9 at 5 mg/kg, ip dosed on days 1, 5 and 9; format: organism-based; parameters: dose 5 mg/kg, route intraperitoneal; conditions: in vivo; summary of the method: as §1
[21] = Half life in water at 2.6 mg/ml at 37 degC by UV-HPLC analysis; format: physicochemical
Mus musculus [22] = assay: Toxicity in mouse L1210 cells allografted CDF1 mouse assessed as change in body weight between day 1 and day 5 at 2.5 mg/kg, ip dosed on days 1 and 5; format: organism-based; parameters: dose 2.5 mg/kg, route intraperitoneal; conditions: in vivo; summary of the method: as §1
L1210 [23] = assay: Antitumor activity against mouse L1210 cells allografted in CDF1 mouse assessed as increase in life span at 2.5 mg/kg, ip relative to control; format: functional; conditions: route intraperitoneal
Summary of the method: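 Female CDF1 mice, 11-12 weeks old, given 0.1 mL ip of L1210 cells at 1.43×10^6 cells/mL on day 0. Drug purified by preparative HPLC, dissolved in sterile 0.85% saline and injected ip within 15 min, on days 1, 5 and 9. Ten mice per dose, ten untreated controls. % ILS is the increase in mean life span over controls; ≥25% counted as active.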

Mus musculus [24] = assay: Toxicity in mouse L1210 cells allografted CDF1 mouse assessed as change in body weight between day 1 and day 9 at 2.5 mg/kg, ip dosed on days 1, 5 and 9; format: organism-based; parameters: dose 2.5 mg/kg, route intraperitoneal; conditions: in vivo; summary of the method: as §1
Half life in mice = conditions: mouse, in vivo
Mus musculus [25] = assay: Toxicity in mouse L1210 cells allografted CDF1 mouse assessed as mortality at 2.5 to 40 mg/kg, ip; format: organism-based; parameters: dose 2.5-40 mg/kg, route intraperitoneal; conditions: in vivo; summary of the method: as §3

| Structure (SMILES) | Activity (Mus musculus [1]) [g] | Activity (Mus musculus [3]) [g] | ILS at 20 mg/kg (L1210 [4]) [%] | Activity (Mus musculus [5]) [g] | ILS at 5 mg/kg (L1210 [8]) [%] | Activity (Mus musculus [9]) [g] | Activity (Mus musculus [11]) [g] | Activity (Mus musculus [12]) [g] | ILS at 40 mg/kg (L1210 [13]) [%] | Activity (Mus musculus [17]) [g] | ILS at 10 mg/kg (L1210 [18]) [%] | Activity (Mus musculus [20]) [g] | other results |
| --- | --- | --- | --- | --- | --- | --- | --- | --- | --- | --- | --- | --- | --- |
| N=C(NC=O)NC(=O)N[C@@H]1O[C@H](CO)[C@@H](O)[C@H]1O | -0.8 | -3.4 | 56 | -3.8 | 17 | -4.7 | -1.6 | -1.2 | 85 | -1.9 | 33 | -2.6 | Activity (Mus musculus [2]): -4.3 g; half-life at 2.6 mg/ml [6]: 9 h; ILS at 60 mg/kg (L1210 [7]): 93%; remaining at 24 h, 2.6 mg/ml [10]: 24%; remaining at 7 h, 2.6 mg/ml [14]: 25%; Activity (Mus musculus [15]): Non-toxic; Activity (Mus musculus [16]): -1.9 g; remaining at 4 h, 2.6 mg/ml [19]: 31%; half-life at 2.6 mg/ml [21]: 2 h |
| Nc1ncn([C@@H]2O[C@H](CO)[C@@H](O)[C@H]2O)c(=O)n1 [AZACITIDINE] | -2.3 | -4.5 | 130 | -5.1 | 63 | -6.5 | -1.8 | -1 | 84 | -1.6 | 86 | -2.9 | Activity (Mus musculus [22]): -1.5 g; ILS at 2.5 mg/kg (L1210 [23]): 33%; Activity (Mus musculus [24]): -5.7 g; half-life (Half life in mice): < 6 h; Activity (Mus musculus [25]): Non-toxic |
